In PubChem BioAssay:
Activity calls are given as the source filed them.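 The calls were made as follows, unless noted: active = inhibition at or above 50% at 10 µM; inactive = inhibition below 50%.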

Columns and labels:
[1] = inhibitors of TNFa-induced NFkB p65 translocation, primary screen, imaging, HUVEC, MLSMR starter and 10KST1 sets (AID 438;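 active = inhibition above 20% together with a positive visual image hit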;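 also: compound added about 3h40 before a 20 min TNFalpha stimulation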;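 as to inhibition: signal is the nuclear over cytoplasmic p65 intensity ratio per well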); settings: HUVEC TNFa-induced p65 nuclear translocation; cell count: measured here: nuclei count (cytotoxicity indicator), at 2.08 µM; inhibition: at 2 µM, stronger effect = higher value, 0% TNFa-plus-vehicle, 100% no-TNFa wells
[2] = inhibitors of mutant huntingtin aggregation, primary screen, imaging, exon1htt(103Q)mCFP cells, high-content imaging (AID 483;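 active = visual image review flags a hit and inhibition of aggregation exceeds 20%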;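 also: compound exposure lasted 3 days before fixation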;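 as to nuclei count: percent of the per-plate median nuclei count of sample wells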); settings: exon1htt(103Q)mCFP cell line, aggregate imaging, at 2 µM; inhibition of aggregation: stronger effect = higher value; nuclei count: measured here: cell count, toxicity
[3] = inhibitors of E-selectin induction by TNFa, primary screen, imaging, HUVEC, immunofluorescence, MLSMR starter and 10KST1 sets (AID 487;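 active = visually confirmed hit in the image check and inhibition above 20%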;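 as to inhibition: signal is fraction of cell area covered by stained E-selectin grains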;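 as to nuclei count: 100% = median nuclei count of all wells on the same plate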); settings: HUVEC TNFalpha-induced E-selectin immunofluorescence imaging, at 2 µM; inhibition: stronger effect = higher value; nuclei count: measured here: cell number, toxicity
[4] = target: Voltage-gated potassium channel subunit beta-2 (Rattus norvegicus) (UniProt P62483); assay: KvBeta enzyme negative modulators, primary screen, biochemical, NADPH fluorescence (AID 622;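 active = fluorescence slope higher than the sample average by over 3 SD, cut at about -0.22 in these data, passing the limit was not always enough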;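 also: slope of raw intensity against log time taken from 70 to 1610 s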); settings: recombinant KvBeta, 4-cyanobenzaldehyde reduction, at 10 µM, stronger effect = higher value
Voltage-gated potassium channel subunit beta-2 (Rattus norvegicus), sequence (P62483 whole entry, looked up): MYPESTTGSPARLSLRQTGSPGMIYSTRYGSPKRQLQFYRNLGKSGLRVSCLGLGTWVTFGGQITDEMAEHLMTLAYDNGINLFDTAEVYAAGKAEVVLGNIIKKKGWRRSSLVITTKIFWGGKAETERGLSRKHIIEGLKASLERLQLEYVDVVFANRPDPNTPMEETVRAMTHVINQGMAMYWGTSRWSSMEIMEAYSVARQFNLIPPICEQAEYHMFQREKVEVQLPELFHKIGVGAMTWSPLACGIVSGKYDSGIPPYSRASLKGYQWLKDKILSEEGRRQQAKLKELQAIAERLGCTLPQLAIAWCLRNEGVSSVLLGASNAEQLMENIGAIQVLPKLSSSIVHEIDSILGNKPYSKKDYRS

[5] = target: Voltage-gated potassium channel subunit beta-2 (Rattus norvegicus) (UniProt P62483); assay: KvBeta positive modulators, primary screen, biochemical, NADPH fluorescence (AID 623;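 active = NADPH fluorescence slope more negative than the mean of all samples by about 3 SD, 99.7% confidence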;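 also: fluorescence intensity change per second fitted from 20 to 320 s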); settings: Recombinant KvBeta, NADPH fluorescence decrease slope, 10 min; at 10 µM; stronger effect = lower value
[6] = target: Muscarinic acetylcholine receptor M4 (Homo sapiens) (UniProt P08173); assay: compounds altering M4/GIRK thallium flux, either direction, primary screen, M4 allosteric agonist project, cell-based, HEK293 M4/GIRK, BTC-AM (AID 625;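 active = fluorescence slope after compound addition differing from the mean of all tested samples at 99.7% confidence, mostly higher but some lower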;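 also: thallium influx through GIRK channels coupled to M4 in HEK293 cells with BTC-AM dye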); settings: at 10 µM, actives lie on both sides
Muscarinic acetylcholine receptor M4 (Homo sapiens), sequence (P08173 whole entry, looked up): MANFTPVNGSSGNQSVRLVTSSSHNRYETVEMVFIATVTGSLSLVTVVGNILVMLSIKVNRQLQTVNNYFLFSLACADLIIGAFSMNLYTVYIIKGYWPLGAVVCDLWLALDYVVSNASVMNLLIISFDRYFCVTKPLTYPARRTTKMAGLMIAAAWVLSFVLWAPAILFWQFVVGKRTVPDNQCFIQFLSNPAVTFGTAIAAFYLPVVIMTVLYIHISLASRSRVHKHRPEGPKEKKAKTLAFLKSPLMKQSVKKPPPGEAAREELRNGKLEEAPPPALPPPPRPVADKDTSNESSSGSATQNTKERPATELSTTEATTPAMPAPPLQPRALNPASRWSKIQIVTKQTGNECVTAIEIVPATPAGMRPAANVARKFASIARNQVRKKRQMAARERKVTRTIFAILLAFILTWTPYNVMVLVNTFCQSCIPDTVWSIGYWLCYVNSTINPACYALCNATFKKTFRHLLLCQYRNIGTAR
Procedure, shortened: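 Material – HEK293 cells with M4 receptor and GIRK channels · Buffer or medium – pH 7.3 thallium assay buffer · Doses – one dose, 10 µM final · Timing – cells overnight at 37 °C, BTC-AM loading 1 h, reads 2 min total · Measured by – kinetic fluorescence with BTC-AM dye · Controls – carbachol and DMSO controls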

[7] = inhibitors of Sendai virus-induced IRF3 signaling, primary screen, TLR/RLR signaling modifier project, cell-based, Sendai virus stimulus, luciferase, 10K MLSCN set (AID 602276); settings: HEK293 RL24 IRF3 luciferase reporter, at 10 µM, stronger effect = higher value;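 also: firefly luciferase from ISG56 promoter only with Renilla not read in this screen; 0% = Sendai virus plus DMSO and 100% = medium plus DMSO without virus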
[8] = inhibitors of poly I:C-induced TLR3 signaling, primary screen, cell-based, poly I:C stimulus, luciferase, 10K MLSCN set (AID 602277;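 active = inhibition of the reporter signal at or above 50%; inactive = inhibition below 50%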); settings: HEK293-TLR3 RL24 IRF3 luciferase reporter, at 10 µM, stronger effect = higher value

Row | Structure (SMILES) | cell count [1] | inhibition [1] | inhibition of aggregation [2] | nuclei count [2] [%] | inhibition [3] | nuclei count [3] [%] | fluorescence slope [4] | NADPH fluorescence slope [5] | fluorescence slope [6] | inhibition [7] | inhibition [8]
1 | CCOc1ccc(OCC)c(NC(=O)C2CCN(S(=O)(=O)c3cnc[nH]3)CC2)c1 | 377 | -1.3% (inactive) | -15.6% (inactive) | 101 | 22.9% (inactive) | 80.4 | -0.572 (inactive) | -2.9e-05 (inactive) | 0.00665 (inactive) | 4.79% (inactive) | 10.8% (inactive)
2 | C=CCn1c(=O)[nH]c2cc(C(=O)N3CCN(c4cc(C)ccc4C)CC3)ccc2c1=O | 481 | -28.5% (inactive) | -1.6% (inactive) | 109 | -67.4% (inactive) | 127 | -0.245 (inactive) | -2.6e-05 (inactive) | 0.00726 (inactive) | 14.1% (inactive) | -2.95% (inactive)
3 | O=C(OCc1nnc(-c2ccccc2)o1)C1=COCCO1 | 462 | 0% (inactive) | 5.5% (inactive) | 71.7 | -58.4% (inactive) | 110 | -0.432 (inactive) | -1.1e-05 (inactive) | 0.00605 (inactive) | -2.24% (inactive) | -6.55% (inactive)
4 | CC(=O)Nc1nc(-c2ccc(Cl)cc2)nc(C)c1C(C)=O | 577 | 0.5% (inactive) | -13.8% (inactive) | 92.9 | -9.1% (inactive) | 90.1 | -0.261 (inactive) | -3.2e-05 (inactive) | 0.00747 (inactive) | 2.94% (inactive) | 6.23% (inactive)
5 | COc1cccc(-n2c(C)nc3c(cnn3-c3ccc(Cl)cc3)c2=O)c1 | 238 | -6.4% (inactive) | -13.4% (inactive) | 94.3 | -14.1% (inactive) | 114 | -0.553 (inactive) | 7.6e-06 (inactive) | 0.00702 (inactive) | -4.02% (inactive) | 4.48% (inactive)
6 | CCn1c(CSc2ncccn2)nnc1SCC(=O)N1c2ccccc2CC1C (centres undefined) | 644 | 27.9% (active) | -1.3% (inactive) | 103 | -3.3% (inactive) | 95.8 | -0.446 (inactive) | -7.9e-06 (inactive) | 0.00475 (inactive) | 12.2% (inactive) | 0.579% (inactive)
7 | CCN1C(=O)OC2(CCCCC2)C1(C)O (centres undefined) | 429 | 0% (inactive) | -3.6% (inactive) | 114 | 9.3% (inactive) | 106 | -0.566 (inactive) | 2.7e-05 (inactive) | 0.00575 (inactive) | 4.15% (inactive) | 8.64% (inactive)
8 | Cc1onc(-c2c(Cl)cccc2Cl)c1C(=O)NCCN1CCOCC1 | 548 | 5.1% (inactive) | -1.4% (inactive) | 98.9 | -48.2% (inactive) | 108 | -0.471 (inactive) | 3e-06 (inactive) | 0.00527 (inactive) | 21.3% (inactive) | 16.3% (inactive)
9 | CCCCC(c1nnnn1CS(=O)(=O)c1ccc(C)cc1)N1CCN(c2ccccc2)CC1 (centres undefined) | 370 | 6.6% (inactive) | -10.3% (inactive) | 100 | -47.5% (inactive) | 102 | -0.46 (inactive) | -2.8e-05 (inactive) | 0.00637 (inactive) | 32% (inactive) | 16.2% (inactive)
10 | COc1c2ccoc2nc2c(OC)c(OCC(O)C(C)(C)O)ccc12 (centres undefined) | 411 | -1.6% (inactive) | -14.6% (inactive) | 101 | -62.9% (inactive) | 138 | -0.11 (inactive) | -1.8e-05 (inactive) | 0.00374 (inactive) | 15.7% (inactive) | 7.86% (inactive)
11 | CCC(C)(C)n1nnnc1C(c1ccccc1OC)N1CCSCC1 (centres undefined) | 252 | -16.3% (inactive) | 6.6% (inactive) | 106 | 32.4% (inactive) | 53.7 | -0.555 (inactive) | -4.3e-05 (inactive) | 0.00476 (inactive) | 6.1% (inactive) | 23.7% (inactive)
12 | Cn1c(=O)c(NC(=O)c2ccccc2)c2n(c1=S)CCCCC2 | 359 | -5.7% (inactive) | 13.7% (inactive) | 95.3 | -17% (inactive) | 107 | -0.57 (inactive) | -1.1e-05 (inactive) | 0.00647 (inactive) | 16.3% (inactive) | 20% (inactive)
13 | CCCCn1c(SCC(=O)c2ccc3c(c2)OCCO3)nnc1-c1ccco1 | 528 | -12.7% (inactive) | -5.2% (inactive) | 108 | 15.4% (inactive) | 110 | -0.483 (inactive) | 0.00011 (inactive) | 0.00599 (inactive) | 6.03% (inactive) | 12.4% (inactive)
14 | CCn1c(SCC(=O)Nc2nnc(C)s2)nnc1-c1ccncc1 | 554 | -17.9% (inactive) | 25.6% (inactive) | 92.8 | -53.1% (inactive) | 114 | -0.301 (inactive) | -5.1e-05 (inactive) | 0.00811 (inactive) | 15.2% (inactive) | 0.883% (inactive)
